Assay results from ChEMBL document CHEMBL1142069, “Caspofungin in combination with amphotericin B against Candida parapsilosis” (Antimicrob Agents Chemother, 2007).
Converted amounts (≈) assume the structure as drawn. The source made the active and inactive calls. No cut-off for these calls is given here.

Key:
Format in all cases: functional, organism-based
Candida parapsilosis [1] = test: Antifungal activity against Candida parapsilosis at 0.5 ug/ml after 24 hrs
Summary of the method: (§1)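 Time-kill with C. parapsilosis strain no. 3. A 0.5 McFarland suspension was diluted 1:10 into MOPS-buffered RPMI 1640 with drug alone or combined, shaken at 35°C. Samples were taken at 0, 2, 6 and 24 h, serially diluted 10-fold and plated on Sabouraud dextrose agar. CFU counted after 48 h at 35°C; detection limit 20 CFU/ml. Triplicate.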

Candida parapsilosis [2] = test: Growth inhibition of Candida parapsilosis after 24 hrs by broth dilution assay; conditions: Lodderomyces parapsilosis
Summary of the method: (§2)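 CLSI-derived checkerboard broth microdilution in RPMI 1640 with 0.165 M MOPS, pH 7.0. Final ranges were AMB 0.03–2.0 µg/ml and CAS 0.03–64 µg/ml, alone or combined. Inoculum 1.0 x 10^3 to 5.0 x 10^3 CFU/ml (2x), 35°C in air. OD490 read at 24 and 48 h; IC50/IC90 taken as 50%/90% turbidity reduction versus control. Quintuplicate.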

Candida parapsilosis [3] = test: Growth inhibition of Candida parapsilosis after 48 hrs by broth dilution assay; conditions: Lodderomyces parapsilosis; summary of the method: as §2
Candida parapsilosis [4] = test: Fungistatic effect on Candida parapsilosis at 256 ug/ml after 24 hrs
Candida parapsilosis [5] = test: Antifungal activity against Candida parapsilosis at 4 ug/ml after 24 hrs; summary of the method: as §1

Row | Compound | Activity (Candida parapsilosis [1]) | IC50 (Candida parapsilosis [2]) | IC90 (Candida parapsilosis [2]) | IC50 (Candida parapsilosis [3]) | IC90 (Candida parapsilosis [3]) | Activity (Candida parapsilosis [4]) | Activity (Candida parapsilosis [5])
1 | C[C@@H]1[C@H](O)[C@@H](C)/C=C/C=C/C=C/C=C/C=C/C=C/C=C/[C@H](O[C@@H]2O[C@H](C)[C@@H](O)[C@H](N)[C@@H]2O)C[C@@H]2O[C@](O)(C[C@@H](O)C[C@@H](O)[C@H](O)CC[C@@H](O)C[C@@H](O)CC(=O)O[C@H]1C)C[C@H](O)[C@H]2C(=O)O [AMPHOTERICIN B] | inactive | 0.16 µg/mL (≈ 0.173 µM) | 0.34 µg/mL (≈ 0.368 µM) | 0.18 µg/mL (≈ 0.195 µM) | 0.68 µg/mL (≈ 0.736 µM) |  | 
2 | CC[C@H](C)C[C@H](C)CCCCCCCCC(=O)N[C@H]1C[C@@H](O)[C@@H](NCCN)NC(=O)[C@@H]2[C@@H](O)CCN2C(=O)[C@H]([C@H](O)CCN)NC(=O)[C@H]([C@H](O)[C@@H](O)c2ccc(O)cc2)NC(=O)[C@@H]2C[C@@H](O)CN2C(=O)[C@H]([C@@H](C)O)NC1=O [CASPOFUNGIN] |  | 0.79 µg/mL (≈ 0.723 µM) | 1.36 µg/mL (≈ 1.24 µM) | 1.17 µg/mL (≈ 1.07 µM) | 2.33 µg/mL (≈ 2.13 µM) | Active | inactive
